Experimental data from ChEMBL document CHEMBL1145515, “In Vitro activities of isepamicin, other aminoglycosides, and capreomycin against clinical isolates of rapidly growing mycobacteria in Taiwan” (2007).
Converted amounts (≈) assume the structure as drawn.

Assays:
Assay type in all cases: functional
[1] = system: Mycobacteroides abscessus; experiment: Antimicrobial activity against Mycobacterium abscessus R49 isolate after 3 to 5 days by broth microdilution method
Summary of the method: (§1)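 Clinical isolates subcultured on Trypticase soy agar with 5% sheep blood, 30°C, 72 h. Colonies suspended in cation-supplemented Mueller-Hinton broth to a final inoculum of 5 × 10^5 CFU/ml. Twofold serial dilutions made in the same broth, final well concentrations 0.25 to 128 μg/ml. Trays incubated at 30°C; MIC read after 3 to 5 days.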

[2] = system: Mycobacteroides abscessus; experiment: Antimicrobial activity against Mycobacterium abscessus R47 isolate after 3 to 5 days by broth microdilution method; summary of the method: as §1
[3] = system: Mycolicibacterium fortuitum; experiment: Antimicrobial activity against Mycobacterium fortuitum V146 isolate after 3 to 5 days by broth microdilution method; summary of the method: as §1
[4] = system: Mycobacteroides abscessus; experiment: Antimicrobial activity against Mycobacterium abscessus R53 isolate after 3 to 5 days by broth microdilution method; summary of the method: as §1
[5] = system: Mycobacteroides abscessus; experiment: Antimicrobial activity against Mycobacterium abscessus NTU445 isolate after 3 to 5 days by broth microdilution method; summary of the method: as §1
[6] = system: Mycobacteroides abscessus; experiment: Antimicrobial activity against Mycobacterium abscessus NTU446 isolate after 3 to 5 days by broth microdilution method; summary of the method: as §1
[7] = system: Mycobacteroides abscessus; experiment: Antimicrobial activity against Mycobacterium abscessus R51 isolate after 3 to 5 days by broth microdilution method; summary of the method: as §1
[8] = system: Mycobacteroides abscessus; experiment: Antimicrobial activity against Mycobacterium abscessus R31 isolate after 3 to 5 days by broth microdilution method; summary of the method: as §1
[9] = system: Mycobacteroides abscessus; experiment: Antimicrobial activity against Mycobacterium abscessus R61 isolate after 3 to 5 days by broth microdilution method; summary of the method: as §1
[10] = system: Mycobacteroides abscessus; experiment: Antimicrobial activity against Mycobacterium abscessus CH10 isolate after 3 to 5 days by broth microdilution method; summary of the method: as §1
[11] = system: Mycobacteroides abscessus; experiment: Antimicrobial activity against Mycobacterium abscessus R39 isolate after 3 to 5 days by broth microdilution method; summary of the method: as §1
[12] = system: Mycobacteroides abscessus; experiment: Antimicrobial activity against Mycobacterium abscessus after 3 to 5 days by broth microdilution method; summary of the method: as §1
[13] = system: Mycobacteroides abscessus; experiment: Antimicrobial activity against Mycobacterium abscessus R54 isolate after 3 to 5 days by broth microdilution method; summary of the method: as §1
[14] = system: Mycolicibacterium fortuitum; experiment: Antimicrobial activity against Mycobacterium fortuitum V13 isolate after 3 to 5 days by broth microdilution method; summary of the method: as §1
[15] = system: Mycolicibacterium fortuitum; experiment: Antimicrobial activity against Mycobacterium fortuitum after 3 to 5 days by broth microdilution method; summary of the method: as §1
Mycobacteroides chelonae = experiment: Antimicrobial activity against Mycobacterium chelonae after 3 to 5 days by broth microdilution method; summary of the method: as §1
[16] = system: Mycolicibacterium fortuitum; experiment: Antimicrobial activity against Mycobacterium fortuitum V61 isolate after 3 to 5 days by broth microdilution method; summary of the method: as §1
[17] = system: Mycobacteroides abscessus; experiment: Antimicrobial activity against Mycobacterium abscessus V120 isolate after 3 to 5 days by broth microdilution method; summary of the method: as §1
[18] = system: Mycobacteroides abscessus; experiment: Antimicrobial activity against Mycobacterium abscessus R50 isolate after 3 to 5 days by broth microdilution method; summary of the method: as §1
[19] = system: Mycobacteroides abscessus; experiment: Antimicrobial activity against Mycobacterium abscessus R65 isolate after 3 to 5 days by broth microdilution method; summary of the method: as §1
[20] = system: Mycobacteroides abscessus; experiment: Antimicrobial activity against Mycobacterium abscessus NTU459 isolate after 3 to 5 days by broth microdilution method; summary of the method: as §1

Structure (SMILES): CN[C@@H]1[C@@H](O)[C@@H](O[C@@H]2[C@@H](O)[C@H](O[C@H]3O[C@H](CN)[C@@H](O)[C@H](O)[C@H]3O)[C@@H](N)C[C@H]2NC(=O)[C@@H](O)CN)OC[C@]1(C)O [ISEPAMICIN]
- MIC [1]: 8 µg/mL (≈ 14 µM)
- MIC [2]: 16 µg/mL (≈ 28.1 µM)
- MIC [3]: 32 µg/mL (≈ 56.2 µM)
- MIC [4]: 16 µg/mL (≈ 28.1 µM)
- MIC [5]: 32 µg/mL (≈ 56.2 µM)
- MIC [6]: 16 µg/mL (≈ 28.1 µM)
- MIC [7]: 16 µg/mL (≈ 28.1 µM)
- MIC [8]: > 128 µg/mL
- MIC [9]: 16 µg/mL (≈ 28.1 µM)
- MIC [10]: > 128 µg/mL
- MIC [11]: 32 µg/mL (≈ 56.2 µM)
- MIC50 [12]: 8 µg/mL (≈ 14 µM)
- MIC90 [12]: 16 µg/mL (≈ 28.1 µM)
- MIC [13]: 16 µg/mL (≈ 28.1 µM)
- MIC [14]: 64 µg/mL (≈ 112 µM)
- MIC50 [15]: 8 µg/mL (≈ 14 µM)
- MIC90 [15]: 16 µg/mL (≈ 28.1 µM)
- MIC50 (Mycobacteroides chelonae): 4 µg/mL (≈ 7.02 µM)
- MIC90 (Mycobacteroides chelonae): 8 µg/mL (≈ 14 µM)
- MIC [16]: 32 µg/mL (≈ 56.2 µM)
- MIC [17]: 8 µg/mL (≈ 14 µM)
- MIC [18]: 16 µg/mL (≈ 28.1 µM)
- MIC [19]: 16 µg/mL (≈ 28.1 µM)
- MIC [20]: 32 µg/mL (≈ 56.2 µM)

Structure (SMILES): CN[C@@H]1[C@H](O[C@H]2[C@H](O[C@H]3[C@H](O)[C@@H](O)[C@H](N=C(N)N)[C@@H](O)[C@@H]3N=C(N)N)O[C@@H](C)[C@]2(O)C=O)O[C@@H](CO)[C@H](O)[C@H]1O (stereo in doubt) [STREPTOMYCIN]
- MIC [1]: 128 µg/mL (≈ 220 µM)
- MIC [2]: > 128 µg/mL
- MIC [3]: > 128 µg/mL
- MIC [4]: 128 µg/mL (≈ 220 µM)
- MIC [5]: > 128 µg/mL
- MIC [6]: > 128 µg/mL
- MIC [7]: > 128 µg/mL
- MIC [8]: > 128 µg/mL
- MIC [9]: > 128 µg/mL
- MIC [10]: > 128 µg/mL
- MIC [11]: > 128 µg/mL
- MIC50 [12]: 128 µg/mL (≈ 220 µM)
- MIC90 [12]: > 128 µg/mL
- MIC [13]: > 128 µg/mL
- MIC [14]: 128 µg/mL (≈ 220 µM)
- MIC50 [15]: 64 µg/mL (≈ 110 µM)
- MIC90 [15]: 128 µg/mL (≈ 220 µM)
- MIC50 (Mycobacteroides chelonae): 64 µg/mL (≈ 110 µM)
- MIC90 (Mycobacteroides chelonae): 128 µg/mL (≈ 220 µM)
- MIC [16]: > 128 µg/mL
- MIC [17]: 128 µg/mL (≈ 220 µM)
- MIC [18]: > 128 µg/mL
- MIC [19]: > 128 µg/mL
- MIC [20]: > 128 µg/mL

Structure (SMILES): NC[C@H]1O[C@H](O[C@H]2C(O)[C@@H](O[C@H]3O[C@H](CO)[C@@H](O)[C@H](N)[C@H]3O)[C@H](N)C[C@@H]2N)[C@H](N)C[C@@H]1O (single isomer, unassigned) [TOBRAMYCIN]
- MIC [1]: 16 µg/mL (≈ 34.2 µM)
- MIC [2]: 16 µg/mL (≈ 34.2 µM)
- MIC [3]: 64 µg/mL (≈ 137 µM)
- MIC [4]: 8 µg/mL (≈ 17.1 µM)
- MIC [5]: 16 µg/mL (≈ 34.2 µM)
- MIC [6]: 4 µg/mL (≈ 8.56 µM)
- MIC [7]: 32 µg/mL (≈ 68.4 µM)
- MIC [8]: > 128 µg/mL
- MIC [9]: 16 µg/mL (≈ 34.2 µM)
- MIC [10]: > 128 µg/mL
- MIC [11]: 32 µg/mL (≈ 68.4 µM)
- MIC50 [12]: 8 µg/mL (≈ 17.1 µM)
- MIC90 [12]: 16 µg/mL (≈ 34.2 µM)
- MIC [13]: 32 µg/mL (≈ 68.4 µM)
- MIC [14]: 128 µg/mL (≈ 274 µM)
- MIC50 [15]: 16 µg/mL (≈ 34.2 µM)
- MIC90 [15]: 64 µg/mL (≈ 137 µM)
- MIC50 (Mycobacteroides chelonae): 16 µg/mL (≈ 34.2 µM)
- MIC90 (Mycobacteroides chelonae): 32 µg/mL (≈ 68.4 µM)
- MIC [16]: 64 µg/mL (≈ 137 µM)
- MIC [17]: 16 µg/mL (≈ 34.2 µM)
- MIC [18]: 16 µg/mL (≈ 34.2 µM)
- MIC [19]: 16 µg/mL (≈ 34.2 µM)
- MIC [20]: 8 µg/mL (≈ 17.1 µM)

Structure (SMILES): NCC[C@H](O)C(=O)N[C@@H]1C[C@H](N)[C@@H](O[C@H]2O[C@H](CN)[C@@H](O)[C@H](O)[C@H]2O)[C@H](O)[C@H]1O[C@H]1O[C@H](CO)[C@@H](O)[C@H](N)[C@H]1O [AMIKACIN]
- MIC [1]: 32 µg/mL (≈ 54.6 µM)
- MIC [2]: 32 µg/mL (≈ 54.6 µM)
- MIC [3]: 4 µg/mL (≈ 6.83 µM)
- MIC [4]: 32 µg/mL (≈ 54.6 µM)
- MIC [5]: 32 µg/mL (≈ 54.6 µM)
- MIC [6]: 32 µg/mL (≈ 54.6 µM)
- MIC [7]: 32 µg/mL (≈ 54.6 µM)
- MIC [8]: > 128 µg/mL
- MIC [9]: 32 µg/mL (≈ 54.6 µM)
- MIC [10]: > 128 µg/mL
- MIC [11]: 64 µg/mL (≈ 109 µM)
- MIC50 [12]: 16 µg/mL (≈ 27.3 µM)
- MIC90 [12]: 32 µg/mL (≈ 54.6 µM)
- MIC [13]: 32 µg/mL (≈ 54.6 µM)
- MIC [14]: 4 µg/mL (≈ 6.83 µM)
- MIC50 [15]: 1 µg/mL (≈ 1.71 µM)
- MIC90 [15]: 4 µg/mL (≈ 6.83 µM)
- MIC50 (Mycobacteroides chelonae): 8 µg/mL (≈ 13.7 µM)
- MIC90 (Mycobacteroides chelonae): 8 µg/mL (≈ 13.7 µM)
- MIC [16]: 4 µg/mL (≈ 6.83 µM)
- MIC [17]: 32 µg/mL (≈ 54.6 µM)
- MIC [18]: 32 µg/mL (≈ 54.6 µM)
- MIC [19]: 32 µg/mL (≈ 54.6 µM)
- MIC [20]: 32 µg/mL (≈ 54.6 µM)

Structure (SMILES): NC[C@H]1O[C@H](O[C@H]2[C@H](O)[C@@H](O[C@H]3O[C@H](CO)[C@@H](O)[C@H](N)[C@H]3O)[C@H](N)C[C@@H]2N)[C@H](O)[C@@H](O)[C@@H]1O [KANAMYCIN]
- MIC [1]: 4 µg/mL (≈ 8.26 µM)
- MIC [2]: 8 µg/mL (≈ 16.5 µM)
- MIC [3]: 32 µg/mL (≈ 66 µM)
- MIC [4]: 4 µg/mL (≈ 8.26 µM)
- MIC [5]: 16 µg/mL (≈ 33 µM)
- MIC [6]: 8 µg/mL (≈ 16.5 µM)
- MIC [7]: 16 µg/mL (≈ 33 µM)
- MIC [8]: > 128 µg/mL
- MIC [9]: 8 µg/mL (≈ 16.5 µM)
- MIC [10]: > 128 µg/mL
- MIC [11]: 16 µg/mL (≈ 33 µM)
- MIC50 [12]: 8 µg/mL (≈ 16.5 µM)
- MIC90 [12]: 8 µg/mL (≈ 16.5 µM)
- MIC [13]: 8 µg/mL (≈ 16.5 µM)
- MIC [14]: > 128 µg/mL
- MIC50 [15]: 8 µg/mL (≈ 16.5 µM)
- MIC90 [15]: 32 µg/mL (≈ 66 µM)
- MIC50 (Mycobacteroides chelonae): 4 µg/mL (≈ 8.26 µM)
- MIC90 (Mycobacteroides chelonae): 8 µg/mL (≈ 16.5 µM)
- MIC [16]: 32 µg/mL (≈ 66 µM)
- MIC [17]: 8 µg/mL (≈ 16.5 µM)
- MIC [18]: 8 µg/mL (≈ 16.5 µM)
- MIC [19]: 8 µg/mL (≈ 16.5 µM)
- MIC [20]: 16 µg/mL (≈ 33 µM)
